{"data": "Measured values gathered from unrelated publications", "target": "Aurora kinase C (AURKC, Homo sapiens, UniProt Q9UQB9)", "One construct used (Q9UQB9 1-309)": "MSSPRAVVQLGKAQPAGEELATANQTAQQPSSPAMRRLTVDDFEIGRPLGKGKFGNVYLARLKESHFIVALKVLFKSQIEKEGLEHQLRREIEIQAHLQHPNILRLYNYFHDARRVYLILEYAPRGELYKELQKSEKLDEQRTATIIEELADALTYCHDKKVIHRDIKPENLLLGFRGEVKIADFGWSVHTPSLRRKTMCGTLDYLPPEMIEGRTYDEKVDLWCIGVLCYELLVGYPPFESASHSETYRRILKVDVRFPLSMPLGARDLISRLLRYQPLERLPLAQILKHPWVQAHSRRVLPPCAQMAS", "note": "Each line is one published result; the experiments were not run side by side."}
{"Compound": "O=C(O)[C@H]1[C@H](Cn2nnc3ccccc3c2=O)CC[C@@H]1C(=O)c1ccc(OCCC2CCOCC2)cc1", "test": "cell-free assay, competition with immobilised ligand", "setting": "1 µM", "measurement": "remaining binding", "value": "79%"}
{"Compound": "CC(C)(C)c1nc2c(s1)c1nc(N)ncc1c1ccc(NS(=O)(=O)c3c(F)cccc3F)c(F)c12", "test": "enzyme activity, inhibitor, radiometric", "setting": "1 µM", "measurement": "remaining activity", "value": "104%"}
{"Compound": "Cc1ccc(C(=O)NCc2ccsc2)cc1C#Cc1cn(C(C)C)c2ncnc(N)c12", "test": "enzyme activity, inhibitor", "setting": "1 µM", "measurement": "activity vs control", "value": "81%"}
{"Compound": "COc1cc(Cl)c(C(=O)N[C@@H](CN[C@H]2CC[C@@H](N)CC2)Cc2ccc(C#N)cc2)cc1-c1ccc(CN[C@H](C)c2ccc(C)cc2)o1", "test": "enzyme activity, inhibitor", "setting": "1 µM", "measurement": "remaining activity", "value": "94%"}
{"Compound": "O=C(NS(=O)(=O)c1ccc(NCC2CCOCC2)c([N+](=O)[O-])c1)c1ccc(N2CCN(Cc3ccc(C(F)(F)F)cc3-c3ccc(Cl)cc3)CC2)cc1Oc1cnc2[nH]ccc2c1", "test": "cell-free assay, competition with immobilised ligand", "setting": "1 µM", "measurement": "remaining binding", "value": "97%"}
{"Compound": "CC(C)(O)[C@H]1CC[C@H](Nc2ccc3ncc(-c4cccc(C(F)(F)F)c4)n3n2)CC1", "test": "enzyme activity, inhibitor", "setting": "1 µM", "measurement": "remaining activity", "value": "88.5%"}
{"Compound": "CN(C)C(=O)Cn1cc(-c2nc([C@@](C)(c3ccc(-c4cnc(N)nc4)cc3)C3CC3)no2)cn1", "test": "cell-free assay, competition with immobilised ligand", "setting": "1 µM", "measurement": "remaining binding", "value": "100%"}
{"Compound": "CN1CC(Oc2cnc(C#N)cc2-c2ccn3nc(NC(=O)C4CC4)cc3c2)C1", "test": "enzyme activity, inhibitor", "setting": "1 µM", "measurement": "inhibition", "value": "3%"}
{"Compound": "CNC(=O)c1cc(Oc2ccc(NC(=O)Nc3ccc(Cl)c(C(F)(F)F)c3)cc2)ccn1", "test": "cell-free assay", "setting": "0.5 µM", "measurement": "remaining signal", "value": "106%"}
{"Compound": "O=C(NCc1ncc(C(F)(F)F)cc1Cl)c1ccc2c(c1)C1(CCS(=O)(=O)CC1)[C@@H](C1CC1)N2S(=O)(=O)c1ccc(F)cc1", "test": "cell-free assay, competition with immobilised ligand", "setting": "1 µM", "measurement": "remaining binding", "value": "80%"}
{"Compound": "O=c1cc(-c2cccc3c2Sc2ccccc2S3)oc(N2CCOCC2)c1", "test": "enzyme activity, inhibitor", "setting": "0.5 µM", "measurement": "remaining activity", "value": "84.9%"}
{"Compound": "Cc1cnc(NC2CCOCC2)nc1-n1cnc(C(=O)NC(CN)c2cc(F)cc(Cl)c2)c1 (centres unmarked)", "test": "enzyme activity, inhibitor, radiometric", "setting": "1 µM", "measurement": "remaining activity", "value": "67%"}
{"Compound": "CC/C(=N\\NC(=O)NCc1cccc(O)c1)c1ccc(O)c(C)c1O", "test": "enzyme activity, inhibitor", "setting": "0.1 µM", "measurement": "inhibition", "value": "2.5%"}
{"Compound": "COc1cc2ncnc(Nc3ccc(Oc4ccccc4)cc3C)c2cc1OC", "test": "enzyme activity, inhibitor", "setting": "1 µM", "measurement": "inhibition", "value": "1%"}
{"Compound": "O=C1Nc2ccc(Cl)cc2C1=Cc1cc(Cl)c(O)c(Cl)c1", "test": "cell-free assay", "setting": "0.5 µM", "measurement": "remaining signal", "value": "78.6%"}
{"Compound": "CCN(CC)c1ccc(C2=NNC(=O)CC2C)cc1[N+](=O)[O-] (centres unmarked)", "test": "enzyme activity, inhibitor", "setting": "10 µM", "measurement": "remaining activity", "value": "122%"}
{"Compound": "CC(=O)N1CCC(c2ccc(C(=O)NC3=NCCN3)cc2C(F)(F)F)CC1", "test": "cell-free assay, competition with immobilised ligand", "setting": "1 µM", "measurement": "remaining binding", "value": "100%"}
{"Compound": "Cc1sc(C(=O)NC2COC2)cc1-n1cc(NC(=O)Nc2c(F)cccc2Cl)cn1", "test": "enzyme activity, inhibitor", "setting": "10 µM", "measurement": "remaining activity", "value": "104%"}
{"Compound": "O=C1NC(=O)c2cc(Nc3ccc(F)cc3)c(Nc3ccc(F)cc3)cc21", "test": "cell-free assay", "setting": "0.5 µM", "measurement": "remaining signal", "value": "90.8%"}
{"Compound": "CCC(=O)N[C@@H]1CC[C@H](C(=O)N(C)c2ccc(-c3nc4ccccc4o3)cc2)C1", "test": "cell-free assay, competition with immobilised ligand", "setting": "1 µM", "measurement": "remaining binding", "value": "100%"}
